# ChEMBL document CHEMBL4406856, “Structure based design, synthesis and in vitro antitumour activity of tiazofurin stereoisomers with nitrogen functions at the C-2' or C-3' positions” (Eur J Med Chem, 2019)
# pIC50: −log10 of the molar value. The source made the active and inactive calls. The rule behind the calls is not given here.
# Key:
# Raji = assay: Antiproliferative activity against human Raji cells assessed as reduction in cell growth incubated for 72 hrs by MTT assay; format: functional, cell-based
# Method in brief: (§1)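 Colorimetric MTT assay on human tumour lines K562 (chronic myeloid leukemia), HL-60 (promyelocytic leukemia), Jurkat (T cell leukemia), Raji (Burkitt's lymphoma), HT-29 (colorectal adenocarcinoma), HeLa (cervix adenocarcinoma) and normal lung fibroblast MRC-5; cells exposed to compounds for 72 h.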
# K562 [1] = assay: Cell cycle arrest in human K562 cells assessed as accumulation in SubG1 phase incubated for 72 hrs by propidium iodide staining based flow cytometry (reference value: 3.07%); format: functional
# Method in brief: (§2)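 Exponentially growing K562 cells treated for 24 or 72 h, untreated cells as control; cells stained with propidium iodide and DNA content read by flow cytometry. Phase distribution (subG1, G0/G1, S, G2/M) taken from one-parameter histograms, subG1 scored as hypodiploid, apoptotic cells.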
# HeLa [2] = assay: Antiproliferative activity against human HeLa cells assessed as reduction in cell growth incubated for 72 hrs by MTT assay; format: functional, cell-based
# Method in brief: as §1, with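 “h. IC50 taken as concentration giving 50% growth inhibition versus untreated control.” for “h.”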
# K562 [3] = assay: Cell cycle arrest in human K562 cells assessed as accumulation in G0/G1 phase incubated for 72 hrs by propidium iodide staining based flow cytometry (reference value: 45.43%); format: functional; method in brief: as §2
# K562 [4] = assay: Potency index, ratio of tiazofurin IC50 to compound IC50 for cytotoxicity against human K562 cells incubated for 72 hrs by MTT assay; format: functional
# K562 [5] = assay: Cell cycle arrest in human K562 cells assessed as accumulation in S phase incubated for 72 hrs by propidium iodide staining based flow cytometry (reference value: 36.05%); format: functional; method in brief: as §2
# HL-60 = assay: Antiproliferative activity against human HL60 cells assessed as reduction in cell growth incubated for 72 hrs by MTT assay; format: functional, cell-based; settings: HL-60, 72 h
# Method in brief: as §1, with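 “h. IC50 taken as concentration giving 50% growth inhibition versus untreated control.” for “h.”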
# HeLa [6] = assay: Potency index, ratio of tiazofurin IC50 to compound IC50 for cytotoxicity against human HeLa cells incubated for 72 hrs by MTT assay; format: functional
# MRC5 = assay: Cytotoxicity against human MRC5 cells assessed as reduction in cell viability incubated for 72 hrs by MTT assay; format: cell-based; settings: MRC5, 72 h; method in brief: as §1
# K562 [7] = assay: Induction of apoptosis in human K562 cells assessed as Bax level incubated for 72 hrs by Western blot analysis (reference value: 100%); format: functional
# Method in brief: (§3)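 K562 cells treated for 72 h; Bcl-2, BAX, caspase 3 precursor (32 kDa), caspase 3 active subunit (18 kDa) and PARP (112 and 85 kDa) measured by Western blot and expressed as % of untreated control.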
# K562 [8] = assay: Potency index, ratio of doxorubicin IC50 to compound IC50 for cytotoxicity against human K562 cells incubated for 72 hrs by MTT assay; format: functional
# K562 [9] = assay: Cell cycle arrest in human K562 cells assessed as accumulation in G2/M phase incubated for 72 hrs by propidium iodide staining based flow cytometry (reference value: 15.45%); format: functional; method in brief: as §2
# K562 [10] = assay: Genotoxicity in human K562 cells assessed as increase in DNA damage at cytotoxic IC50 incubated for 72 hrs by comet assay; format: toxicity, cell-based; settings: k562, 72 h
# Method in brief: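 Modified alkaline comet assay: cells set in agarose on slides, electrophoresed horizontally, stained with ethidium bromide and imaged by fluorescence microscopy. 50 comets scored per sample; mean tail moment used as the DNA-damage measure.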
# Jurkat [11] = assay: Potency index, ratio of tiazofurin IC50 to compound IC50 for cytotoxicity against human Jurkat cells incubated for 72 hrs by MTT assay; format: functional
# Jurkat [12] = assay: Antiproliferative activity against human Jurkat cells assessed as reduction in cell growth incubated for 72 hrs by MTT assay; format: functional, cell-based
# Method in brief: as §1, with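 “h. IC50 taken as concentration giving 50% growth inhibition versus untreated control.” for “h.”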
# K562 [13] = assay: Induction of apoptosis in human K562 cells assessed as reduction in cell membrane integrity at cytotoxic IC50 incubated for 72 hrs by acridine orange and ethidium bromide double staining based fluorescence microscopy; format: functional
# K562 [14] = assay: Induction of apoptosis in human K562 cells assessed as 18 kDa Caspase 3 active subunit level incubated for 72 hrs by Western blot analysis (reference value: 100%); format: functional; method in brief: as §3
# K562 [15] = assay: Antiproliferative activity against human K562 cells assessed as reduction in cell growth incubated for 72 hrs by MTT assay; format: functional, cell-based; settings: K562, 72 h; method in brief: as §1
# K562 [16] = assay: Cell cycle arrest in human K562 cells assessed as accumulation in S phase incubated for 24 hrs by propidium iodide staining based flow cytometry (reference value: 48.38%); format: functional; method in brief: as §2
# HT-29 [17] = assay: Potency index, ratio of tiazofurin IC50 to compound IC50 for cytotoxicity against human HT-29 cells incubated for 72 hrs by MTT assay; format: functional
# K562 [18] = assay: Induction of apoptosis in human K562 cells assessed as Bcl2 level incubated for 72 hrs by Western blot analysis (reference value: 100%); format: functional; method in brief: as §3
# HeLa [19] = assay: Potency index, ratio of doxorubicin IC50 to compound IC50 for cytotoxicity against human HeLa cells incubated for 72 hrs by MTT assay; format: functional
# K562 [20] = assay: Cell cycle arrest in human K562 cells assessed as accumulation in sub-G1 phase incubated for 24 hrs by propidium iodide staining based flow cytometry (reference value: 1.05%); format: functional; method in brief: as §2
# K562 [21] = assay: Induction of apoptosis in human K562 cells assessed as 32 kDa Caspase 3 precursor level incubated for 72 hrs by Western blot analysis (reference value: 100%); format: functional; method in brief: as §3
# K562 [22] = assay: Induction of necrosis in human K562 cells incubated for 72 hrs by annexin V FITC and propidium iodide staining based flow cytometry relative to control; format: functional; design: concentration or dose not given beside the values
# Method in brief: (§4)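 K562 cells treated for 72 h, stained with Annexin V-FITC/propidium iodide and analysed by flow cytometry. Apoptotic, necrotic and live fractions scored as percent of gated cells; specific apoptosis and specific necrosis calculated from these counts.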
# K562 [23] = assay: Induction of apoptosis in human K562 cells assessed as 85 kDa PARP level incubated for 72 hrs by Western blot analysis (reference value: 100%); format: functional; method in brief: as §3
# HT-29 [24] = assay: Potency index, ratio of doxorubicin IC50 to compound IC50 for cytotoxicity against human HT-29 cells incubated for 72 hrs by MTT assay; format: functional
# K562 [25] = assay: Induction of apoptosis in human K562 cells assessed as 112 kDa PARP level incubated for 72 hrs by Western blot analysis (reference value: 100%); format: functional; method in brief: as §3
# K562 [26] = assay: Cell cycle arrest in human K562 cells assessed as decrease in cell accumulation at G2/M phase incubated for 72 hrs by propidium iodide staining based flow cytometry relative to tiazofurin; format: functional; method in brief: as §2
# K562 [27] = assay: Induction of apoptosis in human K562 cells incubated for 24 hrs by annexin V FITC and propidium iodide staining based flow cytometry relative to control; format: functional; design: concentration or dose not given beside the values
# K562 [28] = assay: Induction of necrosis in human K562 cells incubated for 24 hrs by annexin V FITC and propidium iodide staining based flow cytometry relative to control; format: functional; design: concentration or dose not given beside the values
# HT-29 [29] = assay: Antiproliferative activity against human HT-29 cells assessed as reduction in cell growth incubated for 72 hrs by MTT assay; format: functional, cell-based; settings: HT-29, 72 h
# Method in brief: as §1, with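 “h. IC50 taken as concentration giving 50% growth inhibition versus untreated control.” for “h.”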
# K562 [30] = assay: Cell cycle arrest in human K562 cells assessed as accumulation in G2/M phase incubated for 24 hrs by propidium iodide staining based flow cytometry (reference value: 14.29%); format: functional; method in brief: as §2
# K562 [31] = assay: Cell cycle arrest in human K562 cells assessed as accumulation in G0/G1 phase incubated for 24 hrs by propidium iodide staining based flow cytometry (reference value: 36.28%); format: functional; method in brief: as §2
# Jurkat [32] = assay: Potency index, ratio of doxorubicin IC50 to compound IC50 for cytotoxicity against human Jurkat cells incubated for 72 hrs by MTT assay; format: functional
# K562 [33] = assay: Induction of apoptosis in human K562 cells incubated for 72 hrs by annexin V FITC and propidium iodide staining based flow cytometry relative to control; format: functional; design: concentration or dose not given beside the values; method in brief: as §4
smiles,measurement,setting,value
NC(=O)c1csc([C@@H]2O[C@H](CO)[C@H](N)[C@H]2O)n1,pIC50,Raji,5.41
same,Activity,K562 [1],12.78%
same,pIC50,HeLa [2],7.92
same,Activity,K562 [3],40.45%
same,Ratio IC50,K562 [4],11 - 318
same,Activity,K562 [5],32.99%
same,pIC50,HL-60,5.03
same,Ratio IC50,HeLa [6],11 - 318
same,pIC50,MRC5,< 4.00
same,Activity,K562 [7],240.62%
same,Ratio IC50,K562 [8],5 - 30
same,Activity,K562 [9],13.77%
same,Activity,K562 [10],Toxic
same,Ratio IC50,Jurkat [11],11 - 318
same,pIC50,Jurkat [12],8.44
same,Activity,K562 [13],Active
same,Activity,K562 [14],172.46%
same,pIC50,K562 [15],7.46
same,Activity,K562 [16],35.75%
same,Ratio IC50,HT-29 [17],11 - 318
same,Activity,K562 [18],164.9%
same,Ratio IC50,HeLa [19],5 - 30
same,Activity,K562 [20],3.87%
same,Activity,K562 [21],1465.64%
same,Activity,K562 [22],20.43%
same,Activity,K562 [23],104.95%
same,Ratio IC50,HT-29 [24],5 - 30
same,Activity,K562 [25],84.76%
same,fold change (FC),K562 [26],2 - 2.4
same,Activity,K562 [27],6.35%
same,Activity,K562 [28],-0.99%
same,pIC50,HT-29 [29],8.30
same,Activity,K562 [30],4.72%
same,Activity,K562 [31],55.65%
same,Ratio IC50,Jurkat [32],5 - 30
same,Activity,K562 [33],34.37%
